≈ marks a conversion by molar mass, not a printed value. Where “and” joins values, the source holds several entries; their conditions need not be identical. Equal values may be shown once. Blank lines part the entries; values can stand above or below the molecule they belong to.
Legend:
[1] = Solubility in water was determined; assay type: physicochemical
How it was run: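 Drug weighed to give approximately 50 mM, sonicated 30 min in 0.05 M sodium lactate buffer (neutral compounds, amine hydrochlorides) or water (sodium salts of acids), left 30 min, centrifuged 13 000 rpm 3 min; supernatant concentration measured by HPLC against calibration from MeOH or DMSO stocks, assuming linear response; 20 °C.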

[2] = biological target: T1, Epidermal growth factor receptor (Homo sapiens, UniProt P00533); assay: Inhibition of epidermal growth factor receptor (EGFR) from human A431 carcinoma cells
T1 sequence (P00533 whole entry): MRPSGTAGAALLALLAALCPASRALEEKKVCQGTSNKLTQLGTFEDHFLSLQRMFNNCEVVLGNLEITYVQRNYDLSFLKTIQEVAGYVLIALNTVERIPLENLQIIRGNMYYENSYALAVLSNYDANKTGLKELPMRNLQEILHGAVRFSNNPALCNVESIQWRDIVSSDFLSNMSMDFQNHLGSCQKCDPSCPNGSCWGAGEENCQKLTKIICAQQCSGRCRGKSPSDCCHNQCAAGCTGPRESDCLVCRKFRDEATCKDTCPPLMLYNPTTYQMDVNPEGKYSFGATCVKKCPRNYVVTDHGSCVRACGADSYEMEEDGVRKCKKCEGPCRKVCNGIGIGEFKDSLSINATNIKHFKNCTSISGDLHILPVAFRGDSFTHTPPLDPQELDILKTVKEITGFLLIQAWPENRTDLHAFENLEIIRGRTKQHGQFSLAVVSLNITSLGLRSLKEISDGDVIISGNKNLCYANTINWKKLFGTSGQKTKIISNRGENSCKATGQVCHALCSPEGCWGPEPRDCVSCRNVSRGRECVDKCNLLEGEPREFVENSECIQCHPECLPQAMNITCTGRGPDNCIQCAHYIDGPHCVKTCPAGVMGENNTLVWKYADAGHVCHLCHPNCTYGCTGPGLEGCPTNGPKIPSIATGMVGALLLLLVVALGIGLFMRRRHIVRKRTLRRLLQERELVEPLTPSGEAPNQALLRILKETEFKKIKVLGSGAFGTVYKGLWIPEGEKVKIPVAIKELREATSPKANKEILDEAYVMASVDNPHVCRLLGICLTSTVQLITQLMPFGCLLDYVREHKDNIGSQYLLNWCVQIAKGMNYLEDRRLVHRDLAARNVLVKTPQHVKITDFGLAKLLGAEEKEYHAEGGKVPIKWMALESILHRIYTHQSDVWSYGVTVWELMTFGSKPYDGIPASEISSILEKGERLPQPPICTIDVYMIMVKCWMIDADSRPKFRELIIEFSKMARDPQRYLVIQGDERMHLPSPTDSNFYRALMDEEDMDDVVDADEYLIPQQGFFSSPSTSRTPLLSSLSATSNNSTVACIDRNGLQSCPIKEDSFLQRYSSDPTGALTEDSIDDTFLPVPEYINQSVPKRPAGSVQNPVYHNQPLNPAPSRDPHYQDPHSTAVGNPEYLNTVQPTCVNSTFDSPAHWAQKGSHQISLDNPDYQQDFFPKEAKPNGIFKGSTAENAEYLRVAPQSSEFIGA

[3] = biological target: T1, Epidermal growth factor receptor; assay: Inhibition of epidermal growth factor receptor (EGFR) autophosphorylation in A431 cells
[4] = biological target: T1, Epidermal growth factor receptor; assay: Inhibition of phosphorylation of polyglutamic acid/tyrosine random copolymer by epidermal growth factor receptor.
Mus musculus [5] = species on record: Mus musculus; assay: Treatment-related weight loss in mice; assay type: functional
How it was run: (§1)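 Mice 18-22 g, randomized, implanted sc with A431 epidermoid or EGFR-transfected NIH 3T3 tumor fragments in right axilla on day 0; tumors maintained by serial passage in NCr nu/nu nude mice. Isethionate salts given ip in water, b.i.d. on indicated schedules (days 7-21, 3-17 or 1-15), dosed by average cage weight; solutions prepared 5 days at a time. Maximum treatment-related body weight loss recorded.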

Mus musculus [6] = species on record: Mus musculus; assay: Ratio of median treated tumor mass on the last day of therapy divided by the median control tumor mass x 100%.; assay type: functional; how it was run: as §1

Compound: Brc1cccc(Nc2ncnc3cc(NCCc4c[nH]cn4)ncc23)c1
- solubility [1]: 35 mM (≈ 14.4 mg/mL)
- IC50 [2]: 0.91 nM

Compound: Brc1cccc(Nc2ncnc3cc(NCCN4CCOCC4)ncc23)c1
- IC50 [3]: 36 nM
- IC50 [4]: 3.2 nM

Compound: CN(C)CCNc1cc2ncnc(Nc3cccc(Br)c3)c2cn1
- IC50 [4]: 45 nM

Compound: OCCN(CCO)c1cc2ncnc(Nc3cccc(Br)c3)c2cn1
- IC50 [4]: 12 nM

Compound: Brc1cccc(Nc2ncnc3cc(NCCCn4ccnc4)ncc23)c1
- solubility [1]: > 40 mM
- IC50 [2]: 0.51 nM

Compound: CN(C)CCCCNc1cc2ncnc(Nc3cccc(Br)c3)c2cn1
- IC50 [4]: 7.4 nM
- Weight loss (Mus musculus [5]): 1 g

Compound: Cc1cccc(Nc2ncnc3cc(NCCCN4CCN(C)CC4)ncc23)c1
- IC50 [4]: 5.6 nM

Compound: CN(CC(O)C(O)C(O)C(O)CO)c1cc2ncnc(Nc3cccc(Br)c3)c2cn1 (stereo unspecified)
- IC50 [4]: 3.2 nM

Compound: CN1CCN(CCCNc2cc3ncnc(Nc4cccc(Br)c4)c3cn2)CC1
- IC50 [4]: 4.9 nM

Compound: Brc1cccc(Nc2ncnc3cc(NCCCN4CCOCC4)ncc23)c1
- T/C (Mus musculus [6]): 34%
- IC50 [3]: 8.1 nM
- IC50 [4]: 1.9 nM
- Weight loss (Mus musculus [5]): 1.7 g and 0.9 g

Compound: Brc1cccc(Nc2ncnc3cc(NCCCCN4CCOCC4)ncc23)c1
- IC50 [4]: 5.4 nM

Compound: CN(CCO)c1cc2ncnc(Nc3cccc(Br)c3)c2cn1
- IC50 [4]: 2.6 nM

Compound: CN(C)CCCNc1cc2ncnc(Nc3cccc(Br)c3)c2cn1
- IC50 [4]: 8.8 nM

Compound: [O-][N+]1(CCCNc2cc3ncnc(Nc4cccc(Br)c4)c3cn2)CCOCC1
- IC50 [3]: > 1000 nM
- IC50 [4]: 0.74 nM

Compound: CNc1cc2ncnc(Nc3cccc(C)c3)c2cn1
- IC50 [4]: 1.4 nM

Compound: CN(C)CCCCCNc1cc2ncnc(Nc3cccc(Br)c3)c2cn1
- IC50 [4]: 8.4 nM

Compound: OCCN(CCO)CCNc1cc2ncnc(Nc3cccc(Br)c3)c2cn1
- IC50 [4]: 9.2 nM

Compound: CN(CC(O)CO)c1cc2ncnc(Nc3cccc(Br)c3)c2cn1 (stereo unspecified)
- IC50 [4]: 3.2 nM

Compound: O=S(=O)(O)CCNc1cc2ncnc(Nc3cccc(Br)c3)c2cn1
- IC50 [3]: > 1000 nM
- IC50 [4]: 1.4 nM

Compound: CN(CC(=O)O)c1cc2ncnc(Nc3cccc(Br)c3)c2cn1
- IC50 [4]: 16 nM

Compound: OCCN(CCO)CCCNc1cc2ncnc(Nc3cccc(Br)c3)c2cn1
- IC50 [4]: 1.2 nM

Compound: NNc1cc2ncnc(Nc3cccc(Br)c3)c2cn1
- IC50 [4]: 7.1 nM

Further lines, results first:

- IC50 [3]: 227 nM
- IC50 [4]: 0.92 nM
Compound: OCC(O)CNc1cc2ncnc(Nc3cccc(Br)c3)c2cn1 (stereo unspecified)

- IC50 [4]: 0.28 nM
Compound: O=C(O)CCCNc1cc2ncnc(Nc3cccc(Br)c3)c2cn1

- IC50 [4]: 0.24 nM
Compound: OCCNc1cc2ncnc(Nc3cccc(Br)c3)c2cn1

- IC50 [4]: 1.5 nM
Compound: O=C(O)CNc1cc2ncnc(Nc3cccc(Br)c3)c2cn1

- IC50 [4]: 40 nM
Compound: CN(C)CCN(C)c1cc2ncnc(Nc3cccc(Br)c3)c2cn1

- solubility [1]: > 39 mM
- IC50 [2]: 7.2 nM
Compound: Cc1cccc(Nc2ncnc3cc(NCCc4c[nH]cn4)ncc23)c1

- IC50 [3]: 11400 nM
- IC50 [4]: 0.61 nM
Compound: O=C(O)CCNc1cc2ncnc(Nc3cccc(Br)c3)c2cn1

- IC50 [4]: 4.8 nM
Compound: OCC(O)C(O)C(O)C(O)CNc1cc2ncnc(Nc3cccc(Br)c3)c2cn1 (stereo unspecified)

- IC50 [4]: 5.4 nM
Compound: Cc1cccc(Nc2ncnc3cc(NCCCCN(C)C)ncc23)c1

- IC50 [4]: 14 nM
Compound: OCC(CO)Nc1cc2ncnc(Nc3cccc(Br)c3)c2cn1

- solubility [1]: > 34 mM
- IC50 [2]: 3.5 nM
Compound: Cc1cccc(Nc2ncnc3cc(NCCCn4ccnc4)ncc23)c1
